This note sets out measurements from ChEMBL document CHEMBL5113397, “Identification, optimization, and biological evaluation of 3-O-β-chacotriosyl ursolic acid derivatives as novel SARS-CoV-2 entry inhibitors by targeting the prefusion state of spike protein” (Eur J Med Chem, 2022).

pEC50, pKd: −log10 of the molar value.

Data set [1] in a line: Cytotoxicity against human HEK293T cells overexpressing human ACE2 assessed as inhibition of cell growth incubated for 48 hrs by MTT assay. Type of data set: toxicity, cell-based, HEK-293T. In short, it runs like this: (§1)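 Monolayers of 293T-ACE2 or Vero E6 cells in DMEM with 10% FBS were PBS-rinsed and exposed to compounds for 48 h. MTT 0.5 mg/mL was then added for 4 h at 37 °C, formazan dissolved in DMSO, and absorbance read at 570 nm.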
For orientation: Formazan colour is commonly taken as a measure of viable cells.

The subject of data set [2] is SARS-CoV-2. The data set can be described thus: Antiviral activity against SARS-CoV-2 Wuhan-HU-1 infected African green monkey Vero E6 cells preincubated for 1 hrs followed by incubation with virus 1 hr and measured after 24 hrs by fluorescence assay. Format: functional, organism-based. The note with it: Severe acute respiratory syndrome coronavirus 2, Wuhan-HU-1, Vero C1008.

The target in data set [3] is Spike glycoprotein (Severe acute respiratory syndrome coronavirus 2, UniProt P0DTC2). Briefly: Binding affinity to SARS-CoV-2 Spike trimer protein by SPR analysis. In a few lines: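 Compound photo-crosslinked onto the chip; recombinant S-trimer injected at a series of concentrations in PBST (0.1% Tween 20, pH 7.4). Run at 4 °C, 600 s association, 360 s dissociation, 0.5 µL/s flow. Chip regenerated with glycine-HCl pH 2.0; KD from the SPR signals.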

Data set [4] in a line: Cytotoxicity against African green monkey Vero E6 cells assessed as inhibition of cell growth incubated for 48 hrs by MTT assay. Format: toxicity, cell-based, Vero C1008. The settings on record: chlorocebus sabaeus. In a few lines:
as §1

Data set [5] in a line: Selectivity index, ratio of CC50 for cytotoxicity against African green monkey Vero E6 cells to EC50 for antiviral activity against SARS-CoV-2 Wuhan-Hu-1 infected African green monkey Vero E6 cells. Format: toxicity, cell-based, Vero C1008. The note with it: read-out: Ratio CC50/EC50.
Data set [6] has as its system SARS-CoV-2. Briefly: Antiviral activity against pseudovirus SARS-CoV-2 spike protein expressed in human HEK293T cells assessed as inhibition of spike protein S2 subunit mediated membrane fusion in African green monkey Vero E6 cells at 2.5 to 20 uM incubated for 0.5 hr and measured after 24 hrs by inverted fluorescence microscopy. Type of data set: functional, organism-based. The note with it: Severe acute respiratory syndrome coronavirus 2, dose 2.5-20 µM, time 24.5 hrs, DDE = dose-dependent effect. In short, it runs like this: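 Effector HEK-293T cells were transfected with GFP/SARS-CoV-2 S plasmid, or an EGFP-only vector as control. They were treated with or without graded compound for 30 min, then overlaid on Vero-E6 target cells seeded 6 h before. After 24 h, three random fields were imaged by inverted fluorescence microscopy.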

The subject of data set [7] is SARS-CoV-2. Briefly: Antiviral activity against SARS-CoV-2 Wuhan-HU-1 infected African green monkey Vero E6 cells assessed as reduction in N-protein expression at 0.55 to 15 uM by indirect immunofluorescence assay. Format: functional, organism-based. The settings on record: Severe acute respiratory syndrome coronavirus 2, dose 0.55-15 µM, DDE = dose-dependent effect.

One may read the CC50 as the concentration at which the toxic effect on the cells reaches its halfway point. Take `C[C@H]1[C@H](C)CC[C@]2(C(=O)NCc3ccccc3)CC[C@]3(C)C(=CC[C@@H]4[C@@]5(C)CC[C@H](O[C@@H]6O[C@H](CO)[C@@H](O[C@@H]7O[C@@H](C)[C@H](O)[C@@H](O)[C@H]7O)[C@H](O)[C@H]6O[C@@H]6O[C@@H](C)[C@H](O)[C@@H](O)[C@H]6O)C(C)(C)[C@@H]5CC[C@]43C)[C@H]12`: in data set [1], the CC50 at 48 h is greater than 100 µM.

A word on the pEC50: it is the negative decadic logarithm of the EC50, by convention in mol/L. By pKd is commonly meant the Kd on a negative log10 scale, so that one unit is a factor of ten. On to `COc1ccccc1NC(=O)[C@]12CC[C@@H](C)[C@H](C)[C@H]1C1=CC[C@@H]3[C@@]4(C)CC[C@H](O[C@@H]5O[C@H](CO)[C@@H](O[C@@H]6O[C@@H](C)[C@H](O)[C@@H](O)[C@H]6O)[C@H](O)[C@H]5O[C@@H]5O[C@@H](C)[C@H](O)[C@@H](O)[C@H]5O)C(C)(C)[C@@H]4CC[C@@]3(C)[C@]1(C)CC2`, for which, in data set [2], the pEC50 is 5.62. In data set [3], the pKd was 4.86. Further, the CC50 at 48 h is 43.3 µM in data set [1] and greater than 100 µM in data set [4]. Moreover, in data set [5], the selectivity ratio was greater than 42.

As for `COc1ccc(CNC(=O)[C@]23CC[C@@H](C)[C@H](C)[C@H]2C2=CC[C@@H]4[C@@]5(C)CC[C@H](O[C@@H]6O[C@H](CO)[C@@H](O[C@@H]7O[C@@H](C)[C@H](O)[C@@H](O)[C@H]7O)[C@H](O)[C@H]6O[C@@H]6O[C@@H](C)[C@H](O)[C@@H](O)[C@H]6O)C(C)(C)[C@@H]5CC[C@@]4(C)[C@]2(C)CC3)cc1`, in data set [1], the CC50 at 48 h is greater than 100 µM.

Regarding `COc1cccc(OC)c1NC(=O)[C@]12CC[C@@H](C)[C@H](C)[C@H]1C1=CC[C@@H]3[C@@]4(C)CC[C@H](O[C@@H]5O[C@H](CO)[C@@H](O[C@@H]6O[C@@H](C)[C@H](O)[C@@H](O)[C@H]6O)[C@H](O)[C@H]5O[C@@H]5O[C@@H](C)[C@H](O)[C@@H](O)[C@H]5O)C(C)(C)[C@@H]4CC[C@@]3(C)[C@]1(C)CC2`, the inhibition entry in data set [6] is “Dde”. In data set [2], this molecule showed a pEC50 of 5.69. In data set [3], this molecule had a pKd of 6.11. Further, in data set [7], the Activity result is “Dde”. Besides, the CC50 at 48 h in data set [1] and in data set [4] was greater than 100 µM in each case. Also, in data set [5], the selectivity ratio was greater than 48.8.
